The target of test [1] is T1, Fatty-acid amide hydrolase 1 (Homo sapiens, UniProt O00519).
T1 sequence (O00519 whole entry): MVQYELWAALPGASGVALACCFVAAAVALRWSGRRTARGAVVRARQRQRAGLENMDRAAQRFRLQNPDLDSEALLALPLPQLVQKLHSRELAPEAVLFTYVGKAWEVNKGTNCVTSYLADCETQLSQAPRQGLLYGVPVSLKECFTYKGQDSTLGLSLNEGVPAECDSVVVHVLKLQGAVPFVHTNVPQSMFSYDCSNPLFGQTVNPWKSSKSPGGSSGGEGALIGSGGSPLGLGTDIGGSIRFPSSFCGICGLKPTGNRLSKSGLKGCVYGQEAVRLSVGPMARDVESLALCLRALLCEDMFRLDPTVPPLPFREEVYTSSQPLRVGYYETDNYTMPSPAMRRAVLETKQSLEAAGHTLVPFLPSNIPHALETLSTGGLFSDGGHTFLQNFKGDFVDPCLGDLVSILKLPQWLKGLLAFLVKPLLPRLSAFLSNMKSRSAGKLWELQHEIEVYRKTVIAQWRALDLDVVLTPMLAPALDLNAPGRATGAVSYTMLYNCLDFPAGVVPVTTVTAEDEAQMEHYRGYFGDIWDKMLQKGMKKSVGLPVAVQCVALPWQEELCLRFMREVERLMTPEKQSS
In words: Inhibition of FAAH (unknown origin) in human U-937 cells using [ethanolamine-1-3H]AEA as substrate preincubated for 30 mins followed by substrate addition measured after 15 mins by liquid scintillation spectroscopy. The test is classed as cell-based. The gist of the method: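 U937 cell homogenate (100 μg) in 10 mM Tris-HCl, 1 mM EDTA, 0.1% fatty-acid-free BSA, pH 8. Compound preincubated 30 min at 37 °C, then 100 nM AEA with 1 nM [ethanolamine-1-3H]AEA tracer added for 15 min at 37 °C. Stopped with cold CHCl3/MeOH (1:1); tritium counted in aqueous phase.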

The target of test [2] is T2, Monoacylglycerol lipase ABHD6 (Homo sapiens, UniProt Q9BV23).
T2 sequence (Q9BV23 whole entry): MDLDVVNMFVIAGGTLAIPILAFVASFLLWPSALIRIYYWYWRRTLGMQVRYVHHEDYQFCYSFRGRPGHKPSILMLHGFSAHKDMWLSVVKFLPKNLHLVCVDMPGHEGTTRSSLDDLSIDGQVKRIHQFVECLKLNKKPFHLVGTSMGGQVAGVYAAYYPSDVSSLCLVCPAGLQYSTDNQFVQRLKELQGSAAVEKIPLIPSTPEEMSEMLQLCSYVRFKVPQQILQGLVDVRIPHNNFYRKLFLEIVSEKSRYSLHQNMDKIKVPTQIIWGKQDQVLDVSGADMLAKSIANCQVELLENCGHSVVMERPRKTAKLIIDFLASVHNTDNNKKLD
The test can be described thus: Inhibition of human ABHD6 transfected in HEK293 cells using 2-OG as substrate preincubated for 30 mins followed by substrate addition measured after 5 mins by liquid scintillation spectroscopy. The test is classed as cell-based. The gist of the method:
(§1)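 Homogenate (40 μg) of HEK-293 cells stably expressing hABHD6 or hABHD12, in […], 0.1% BSA, pH 7.6. Compound preincubated 30 min at 37 °C, then 10 μM 2-OG for 5 min at 37 °C. Tritium counted in aqueous phase; non-transfected HEK293 hydrolysis subtracted. Positive controls: WWL70 10 μM (ABHD6), THL 20 μM (ABHD12). At least two experiments in triplicate, mean ± SD.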

The target of test [3] is T3, Lysophosphatidylserine lipase ABHD12 (Homo sapiens, UniProt Q8N2K0).
T3 sequence (Q8N2K0 whole entry): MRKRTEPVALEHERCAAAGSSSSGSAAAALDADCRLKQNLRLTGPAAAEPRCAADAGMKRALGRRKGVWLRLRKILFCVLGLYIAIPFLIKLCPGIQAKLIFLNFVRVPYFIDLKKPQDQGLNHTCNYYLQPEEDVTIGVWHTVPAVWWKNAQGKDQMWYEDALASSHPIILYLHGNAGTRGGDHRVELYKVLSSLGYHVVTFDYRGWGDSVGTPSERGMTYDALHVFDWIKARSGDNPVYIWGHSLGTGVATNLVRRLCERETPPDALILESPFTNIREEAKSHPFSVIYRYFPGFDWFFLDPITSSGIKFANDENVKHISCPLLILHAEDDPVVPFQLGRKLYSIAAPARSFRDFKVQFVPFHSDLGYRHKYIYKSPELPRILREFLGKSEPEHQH
In words: Inhibition of human ABHD12 transfected in HEK293 cells using 2-OG as substrate preincubated for 30 mins followed by substrate addition measured after 5 mins by liquid scintillation spectroscopy. It is filed as cell-based. The gist of the method: as §1

For test [4], the system named is Mus musculus. In words: In vivo agonist activity at CB1R in BALB/c mouse assessed as induction of hypolocomotion at 50 mg/kg, ip measured after 1 hr by rotarod test. The test is classed as functional, organism-based. The gist of the method: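 Male BALB/c mice (8–10 weeks) given compound in pure DMSO intraperitoneally, 5–8 mice per group. Rotarod at 6 rpm, 1 h post-dose. Read-out is latency to fall, cutoff 120 s, over three trials. Groups compared with vehicle by Kruskal–Wallis then Mann–Whitney.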
On the technique in general: Falling from the rotarod earlier than controls is read as motor impairment.

Test [5] has as its system Mus musculus. The test can be described thus: In vivo agonist activity at CB1R in BALB/c mouse assessed as catalepsy like behaviour at 50 mg/kg, ip measured after 1 hr by bar test. The test is classed as functional, organism-based. In outline:
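Male BALB/c mice (8–10 weeks) given compound in pure DMSO intraperitoneally, 5–8 mice per group. Bar test at 1 h: forelimbs placed on a 4 cm high bar. End-point is both front limbs removed or held over 120 s. Three trials per mouse. Groups compared with vehicle by Kruskal–Wallis then Mann–Whitney.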

In test [6] the test system is Mus musculus. The test can be described thus: In vivo agonist activity at CB1R in BALB/c mouse assessed as induction of analgesia at 50 mg/kg, ip measured after 1 hr by hot plate test. It is filed as functional, organism-based. The gist of the method: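 Male BALB/c mice (8–10 weeks) given compound in pure DMSO intraperitoneally, 5–8 mice per group. Hot plate at 54–56 °C inside a Plexiglas cylinder, 1 h post-dose. Read-out is latency to first nociceptive response (paw lick or foot shake). Groups compared with vehicle by Kruskal–Wallis then Mann–Whitney.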
(In hot-plate and tail-flick tests a longer latency is read as antinociception.)

Test [7] has as its system Mus musculus. In words: In vivo agonist activity at CB1R in BALB/c mouse assessed as induction of hypothermia at 50 mg/kg, ip measured after 1 hr by rectal measurement method. The test is classed as functional, organism-based. In outline: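 Male BALB/c mice (8–10 weeks) given compound in pure DMSO intraperitoneally, 5–8 mice per group. Rectal temperature taken by thermocouple probe before dosing and 1 h after. Change is expressed as basal minus post-injection temperature. Groups compared with vehicle by Kruskal–Wallis then Mann–Whitney.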

In the next test the target is T4, Monoglyceride lipase (Homo sapiens, UniProt Q99685).
T4 sequence (Q99685 whole entry): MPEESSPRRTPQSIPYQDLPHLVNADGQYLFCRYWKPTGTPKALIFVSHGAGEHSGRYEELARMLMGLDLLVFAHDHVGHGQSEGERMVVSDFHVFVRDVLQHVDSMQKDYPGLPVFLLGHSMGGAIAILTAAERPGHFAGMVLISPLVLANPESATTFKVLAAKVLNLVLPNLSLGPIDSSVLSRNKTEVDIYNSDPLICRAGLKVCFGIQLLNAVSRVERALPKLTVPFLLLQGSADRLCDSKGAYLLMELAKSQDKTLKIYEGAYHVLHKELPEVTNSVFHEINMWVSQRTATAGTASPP
In words: Inhibition of MAGL (unknown origin) in human U-937 cells using [ethanolamine-1-3H]AEA as substrate preincubated for 30 mins followed by substrate addition measured after 15 mins by liquid scintillation spectroscopy. The test is classed as cell-based.

The source made the active and inactive calls. Bounds are passed on as bounds.

One may read the IC50 as the concentration that inhibits the measured activity by half. A high value points to weaker potency.

Regarding `CCCCCc1cc(O)c2c(c1)OC(C)(C)[C@@H]1CCC(C)=C[C@@H]21` [DRONABINOL], the half-maximal inhibitory concentration (IC50) in test [1] is 43.6 µM; in test [2], 48.2 µM; in test [3], 11.6 µM; on Monoglyceride lipase, above 100 µM. Besides, the result in the test with Mus musculus [4], in the test on Mus musculus [5], in the test on Mus musculus [6] and in the test on Mus musculus [7] was Active.

Consider `CCCCCc1cc(O)c2c(c1)OC(C)(C)[C@H]1CCC(C)=C[C@@H]21`, for which the 50% inhibitory concentration (IC50) in test [1] is 36.3 µM; in test [2] it was 39.8 µM; in test [3], 14.1 µM; against Monoglyceride lipase, above 100 µM. Also, the result in the test with Mus musculus [4], with Mus musculus [5], in the test on Mus musculus [6] and in the test on Mus musculus [7] was Active.

`CCCCCc1cc(O)c2c(c1)OC(C)(C)[C@@H]1CCC(C)=C[C@H]21`: the IC50 is above 80 µM in test [1], 35.1 µM in test [2], 28.8 µM in test [3] and above 100 µM on Monoglyceride lipase.

Source of the values: ChEMBL document CHEMBL4840315, “Δ9-cis-Tetrahydrocannabinol: Natural Occurrence, Chirality, and Pharmacology” (J Nat Prod, 2021).
